We go through 35 compounds from ChEMBL document CHEMBL3407362, “Design and synthesis of potent and multifunctional aldose reductase inhibitors based on quinoxalinones” (J Med Chem, 2015).

The target in data set [1] is Aldo-keto reductase family 1 member B1 (Rattus norvegicus, UniProt P07943). Briefly: Inhibition of Wistar rat lenses ALR2 using D,L-glyceraldehyde as substrate preincubated for 10 mins before substrate addition measured after 4 mins by spectrophotometry.
Data set [2] in a line: Antioxidant activity assessed as DPPH scavenging activity after 30 mins by UV spectrophotometry. Format: physicochemical.
The test system of the next data set is Brain. Briefly: Antioxidant activity in rat brain assessed as inhibition of lipid peroxidation by TBARS assay. Format: functional, tissue-based. Summed up: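 Fresh rat brain homogenized in ice-cold saline, centrifuged; lipoperoxidation driven by Fe(III)/ascorbic acid, compounds at 100 μM; malondialdehyde measured as TBARS (trichloroacetic acid, then thiobarbituric acid, red color at 532 nm); protein by Coomassie method.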

Data set [3] in a line: Antioxidant activity assessed as DPPH scavenging activity at 100 uM after 30 mins by UV spectrophotometry. It is filed as physicochemical. The following applies: 0.5 h.
The species entered for the next data set is Rattus norvegicus. Briefly: Selectivity ratio for Wistar rat lenses ALR2 over Wistar rat kidney ALR1. The following applies: Lens of camera-type eye. It is filed as tissue-based.
Data set [4] is described as follows: Antioxidant activity assessed as DPPH scavenging activity at 10 uM after 30 mins by UV spectrophotometry. It is filed as physicochemical. The settings on record: 0.5 h.
Data set [5] can be described thus: Antioxidant activity assessed as DPPH scavenging activity at 50 uM after 30 mins by UV spectrophotometry. It is filed as physicochemical. The following applies: 0.5 h.

The source made the active and inactive calls. No cut-off for these calls is given here.

In the case of `O=C(O)Cn1c(=O)c(/C=C/c2ccc(O)cc2)nc2ccccc21`, the IC50 was determined as 182 nM in data set [1] and 51500 nM in data set [2]. For the same compound, the inhibition result in the data set on Brain was “Active”. Besides, the Activity in data set [3] is 71.8%.

On to `O=C(O)Cn1c(=O)c(Sc2ccc(Br)cc2)nc2ccc(Br)cc21`, for which, in data set [1], the IC50 came to 467 nM. In the data set listed under Rattus norvegicus, the Selectivity ratio stood at 3.7.

As to `O=C(O)Cn1c(=O)c(CCc2ccc(O)cc2)nc2ccc(F)cc21`, the IC50 in data set [1] came out at 652 nM. Moreover, the Activity in data set [3] is 14.7%.

The compound `O=C(O)Cn1c(=O)c(-c2ccc(O)cc2O)nc2ccc(Br)cc21` gave an IC50 in data set [1] of 91 nM.

On to `O=C(O)Cn1c(=O)c(-c2ccc(O)cc2O)nc2ccc(F)cc21`, for which it took 32 nM to reach half-maximal inhibition in data set [1] (IC50).

In data set [1], `O=C(O)Cn1c(=O)c(-c2ccc(F)cc2)nc2ccc(-c3ccc(F)cc3)cc21` returned an IC50 of 2130 nM.

The compound `O=C(O)Cn1c(=O)c(Sc2ccc(Cl)cc2)nc2ccc(F)cc21` showed an IC50 in data set [1] of 56 nM. For the same compound, the Selectivity ratio in the data set listed under Rattus norvegicus came out at 3.1.

For the compound `O=C(O)Cn1c(=O)c(CCc2ccc(O)cc2)nc2ccccc21`, in data set [1], the IC50 was 798 nM. For the same compound, the Activity in data set [3] stood at 16.2%.

On to `O=C(O)Cn1c(=O)c(-c2ccc(O)cc2O)nc2cc(Br)ccc21`, for which inhibition in data set [1] was half-maximal at 139 nM (IC50).

As to `O=C(O)Cn1c(=O)c(-c2ccc(O)cc2)nc2ccccc21`, in data set [1], the IC50 amounted to 2590 nM.

For `O=C(O)Cn1c(=O)c(-c2ccc(O)cc2O)nc2cc(F)ccc21`, in data set [1], the IC50 turned out to be 63 nM.

Compound `O=C(O)Cn1c(=O)c(Sc2ccc(Br)cc2)nc2cc(Br)ccc21` displayed a half-maximal inhibitory concentration (IC50) in data set [1] of 319 nM. Moreover, the Selectivity ratio in the data set filed under Rattus norvegicus was determined as 10.2.

The compound `O=C(O)Cn1c(=O)c(-c2ccc(O)cc2O)nc2ccc(Cl)cc21` had an IC50 in data set [1] of 69 nM.

As for `O=C(O)Cn1c(=O)c(-c2ccc(F)cc2)nc2ccc(Cl)cc21`, in data set [1], the half-maximal inhibitory concentration (IC50) is 1520 nM.

Regarding `O=C(O)Cn1c(=O)c(-c2ccc(O)cc2O)nc2ccc(Cc3ccc(F)cc3)cc21`, in data set [1], the IC50 was found to be 3340 nM.

Compound `O=C(O)Cn1c(=O)c(Sc2ccc(Cl)cc2)nc2ccccc21` returned an IC50 in data set [1] of 273 nM. Moreover, the Selectivity ratio in the data set listed under Rattus norvegicus came out at 1.9.

Take `O=C(O)Cn1c(=O)c(Oc2ccccc2)nc2ccccc21`: in data set [1], 468 nM corresponded to half-maximal inhibition (IC50). Moreover, in the data set listed under Rattus norvegicus, the Selectivity ratio worked out at 12.5.

As for `O=C(O)Cn1c(=O)c(-c2ccc(F)cc2)nc2ccccc21`, in data set [1], the IC50 was found to be 3380 nM.

As for `O=C(O)Cn1c(=O)c(Sc2ccc(Br)cc2)nc2ccc(Cl)cc21`, half-maximal inhibition in data set [1] (IC50) was put at 326 nM. In addition, the Selectivity ratio in the data set listed under Rattus norvegicus is 6.1.

Consider `O=C(O)Cn1c(=O)c(/C=C/c2ccc(O)cc2)nc2ccc(F)cc21`, for which it took 153 nM to reach half-maximal inhibition in data set [1] (IC50). Further, in the data set with Brain, the inhibition result is “Active”. Also, in data set [3], the Activity came to 67.2%.

`COc1ccc(/C=C/c2nc3ccccc3n(CC(=O)O)c2=O)cc1`: it took 4180 nM to reach half-maximal inhibition in data set [1] (IC50).

`O=C(O)Cn1c(=O)c(-c2c[nH]c3ccccc23)nc2ccccc21` returned an IC50 in data set [1] of 639 nM.

`O=C(O)Cn1c(=O)c(Sc2ccccc2)nc2ccccc21` returned an IC50 in data set [1] of 421 nM. The Selectivity ratio in the data set filed under Rattus norvegicus amounted to 2.7.

As for `O=C(O)Cn1c(=O)c(-c2c[nH]c3ccccc23)nc2ccc(Br)cc21`, 368 nM corresponded to half-maximal inhibition in data set [1] (IC50).

As for `O=C(O)Cn1c(=O)c(-c2cc3ccccc3s2)nc2ccc(Cl)cc21`, the IC50 in data set [1] was found to be 238 nM.

In data set [1], `O=C(O)Cn1c(=O)c(Sc2ccc(Br)cc2)nc2ccc(F)cc21` displayed an IC50 of 191 nM. In addition, in the data set listed under Rattus norvegicus, the Selectivity ratio turned out to be 1.9.

For the compound `COc1cc(/C=C/c2nc3ccccc3n(CC(=O)O)c2=O)ccc1O`, the results for the IC50 in data set [1] and in data set [2] were 419 nM and 24100 nM, respectively. In addition, the Activity in data set [4] is recorded as 39.6%; in data set [5], 68.8%; in data set [3] it was 95.4%. In the data set with Brain, the inhibition result was “Active”.

As for `O=C(O)Cn1c(=O)c(-c2ccc(F)cc2)nc2ccc(F)cc21`, in data set [1], the IC50 was 874 nM.

In turn, `O=C(O)Cn1c(=O)c(Sc2ccc(Br)cc2)nc2ccccc21` registered an IC50 in data set [1] of 296 nM. In addition, the Selectivity ratio in the data set filed under Rattus norvegicus was found to be 6.9.

`O=C(O)Cn1c(=O)c(Sc2ccc(Cl)cc2)nc2ccc(Cl)cc21` registered an IC50 in data set [1] of 158 nM. In addition, the Selectivity ratio in the data set listed under Rattus norvegicus amounted to 5.1.

On to `O=C(O)Cn1c(=O)c(-c2ccc(O)cc2O)nc2ccccc21`, for which, in data set [1], the IC50 was determined as 397 nM.

`O=C(O)Cn1c(=O)c(-c2ccccc2)nc2ccccc21`: the IC50 in data set [1] came out at 5980 nM.

For the compound `O=C(O)Cn1c(=O)c(Sc2ccc(Cl)cc2)nc2ccc(Br)cc21`, in data set [1], it took 395 nM to reach half-maximal inhibition (IC50). For the same compound, in the data set filed under Rattus norvegicus, the Selectivity ratio is 8.3.

Take `O=C(O)Cn1c(=O)c(-c2ccc(O)cc2O)nc2cc(Cl)ccc21`: in data set [1], the IC50 was 95 nM.

On to `O=C(O)Cn1c(=O)c(Cc2ccccc2)nc2ccccc21`, for which, in data set [1], half-maximal inhibition (IC50) was put at 1110 nM.
